TAAR1 agonist = human TAAR1 agonism; Q96RJ0; CHO RD-HGA16 TAAR1, Fluo-8 calcium fluorescence; vehicle wells 0%, saturating PEA agonist 100%; activation, % at 3 µM; 0.99% of 360,000 active;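 active = activation above the mean activation of all test compounds in the run plus 3 SD, cut at about 38% in these data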
Target sequence (Q96RJ0 whole entry, looked up): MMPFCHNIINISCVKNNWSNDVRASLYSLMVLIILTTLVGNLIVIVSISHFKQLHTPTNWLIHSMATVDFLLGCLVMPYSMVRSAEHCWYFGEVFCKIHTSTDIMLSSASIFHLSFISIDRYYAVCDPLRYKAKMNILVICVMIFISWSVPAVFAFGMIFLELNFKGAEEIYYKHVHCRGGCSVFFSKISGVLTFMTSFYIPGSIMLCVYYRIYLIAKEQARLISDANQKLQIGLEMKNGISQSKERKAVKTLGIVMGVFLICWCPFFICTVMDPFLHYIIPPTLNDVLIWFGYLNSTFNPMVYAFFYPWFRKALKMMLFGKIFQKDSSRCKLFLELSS
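Test system: RD-HGA16 (CHO) cells co-expressing Gα16 and hTAAR1 | Doses: Single dose, 3 µM | Schedule: 17-24 h seeding, 75 min 37 °C dye, 30 min RT | Evaluation: % activation from peak over basal fluorescence ratio, DMSO-to-PEA scaled | Technique: Kinetic Fluo-8 calcium fluorescence | Benchmarks: Low control DMSO, high control PEA (EC100)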
TAAR1 antagonist = human TAAR1 antagonism | Q96RJ0 | CHO RD-HGA16 TAAR1, Fluo-8 calcium fluorescence, antagonist | inhibition, % at 3 µM | 1.5% of 360,000 active;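 active = inhibition above a per-plate cutoff, the mean inhibition of test compounds on that plate plus 3 SD, cut at about 49% in these data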;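 note: 0% = DMSO plus EC80 beta-PEA response and 100% = DMSO alone without agonist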
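Test system: CHO RD-HGA16 cells bearing hTAAR1 | Reagent: β-PEA, EC80 | Compound dosing: 3 µM, single point | Schedule: Dye loading 75 min at 37 °C, then 30 min room temperature | Signal: Calcium fluorescence with Fluo-8 | Evaluation: Percent inhibition of PEA-evoked calcium signal, max/basal emission ratio | Control set: DMSO-only wells and EC80 β-PEA-stimulated wells | Repeats: Singlicate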
M4 PAM = potentiates acetylcholine response at human M4 receptor; CHO-K1 hM4/Gqi5, Fluo-8 calcium fluorescence, ACh EC20; 0% = ACh EC20, 100% = maximal ACh; P08173; 0.4% of 360,000 active; activation, % at 3 µM;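 active = activation above its plate's cutoff, the mean activation of sample wells plus 3 SD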
M4 ag = agonists of human muscarinic M4 receptor (CHRM4). CHO-K1 hM4/Gqi5, Fluo-8 calcium fluorescence; vehicle 0%, full acetylcholine response 100%. activation, % at 3 µM. 0.14% of 360,000 active. AID 624127;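 active = activation above the run mean over all test wells plus 3 SD, cut at about 32% in these data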;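 note: peak over basal fluorescence ratio per well then scaled between controls; 0% = DMSO wells and 100% = acetylcholine at EC100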
CHRM4 antagonist = blocks acetylcholine activation of human M4 receptor; CHO-hM4 cells, ACh EC80, Fluo-8 calcium fluorescence; inhibition, % at 3 µM; 0.73% of 360,000 active; AID 624125;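 active = inhibition above its plate's cutoff, the mean inhibition of sample wells plus 3 SD, cut at about 27% in these data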;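 note: 0% = acetylcholine EC80 with DMSO and 100% = DMSO without agonist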
TAAR1 ag confirm = confirmation of human TAAR1 agonists; CHO RD-HGA16 TAAR1, Fluo-8 calcium fluorescence; scaled: DMSO 0%, maximal phenethylamine 100%; AID 651783; shares compounds with TAAR1 agonist; 82% of 2,400 active; activation, % at 3 µM;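 active = activation above a cutoff set at the run's mean compound activation plus 3 SD, cut at about 39% in these data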
Ga16 ag counter = nonselective agonist in parental cells, TAAR1 agonist counter-screen | shares compounds with TAAR1 agonist | CHO-Ga16 parental, Fluo-8 calcium fluorescence; normalized to maximal ATP response, DMSO zero | activation, % at 3 µM | 50% of 2,400 active;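 active = activation above the run cutoff, the mean activation over all tested wells plus 3 SD, cut at about 12% in these data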;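 note: 0% = DMSO wells and 100% = maximal ATP response on the peak over basal ratio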
TAAR1 desens = human TAAR1 agonist that also desensitizes the receptor. inhibition, % at 3 µM. shares compounds with TAAR1 agonist. 46% of 2,400 active. CHO RD-HGA16 hTAAR1, Fluo-8 calcium, beta-PEA response inhibition;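 active = inhibition above the run cutoff, the mean inhibition of all test compounds plus 3 SD, cut at about 49% in these data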;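 note: beta-PEA stimulus applied at its EC80; loss of beta-PEA calcium signal after compound pretreatment read as receptor desensitization; 0% = DMSO with beta-PEA at EC80 and 100% = DMSO alone without agonist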
Ga16 nonsel ant = counter-screen for TAAR1 agonists: nonselective Ga16 antagonists. shares compounds with TAAR1 agonist. CHO-Ga16 ATP-induced calcium, Fluo-8 fluorescence. inhibition, % at 3 µM. 39% of 2,400 active. AID 651952;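 active = inhibition above the plate's mean compound inhibition plus 3 SD, computed per plate, cut at about 22% in these data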;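 note: 0% = EC80 ATP with DMSO and 100% = DMSO wells without ATP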
Active calls of the source: *; . = not tested or not shown. Only some compounds are listed: those with a hit (about 3% of all), similar ones and a draw of the others.

SMILES	TAAR1 agonist	TAAR1 antagonist	M4 PAM	M4 ag	CHRM4 antagonist	TAAR1 ag confirm	Ga16 ag counter	TAAR1 desens	Ga16 nonsel ant
CCN1CN(CCc2ccccc2)CNC1=S	.	.	1	1	6	.	3	.	8
CC(=O)N1N=C(c2cccc([N+](=O)[O-])c2)OC1(C)c1cccs1 (stereo unspecified)	58*	54*	-6	1	1	0	0	0	8
CNC(=O)C[C@H]1C(=O)N(CCc2ccccc2)C[C@@H]1c1ccc(OC)cc1	42*	5	1	1	-8	76*	-1	16	4
O=C(O)c1ccccc1-c1ccc(/C=C2\SC(=O)N(c3ccccc3)C2=O)o1	0	21	2	1	0	.	.	.	.
O=C(Nc1cccnc1)c1ccc(-c2cc(Cl)ccc2Cl)o1	73*	15	1	13	-5	40*	43*	40	19
C[C@H](O)[C@@H]1CN2CCc3c([nH]c4c(-c5ccccc5)cccc34)[C@@H]2C[C@@H]1N(C)C(=S)NCCc1ccccc1	85*	61*	.	.	.	37	0	3	14
O=C(C[C@H]1C(=O)N(Cc2ccccc2)C[C@@H]1Cc1ccccc1)Nc1ccc(Br)cc1	4	7	2	0	-3	.	.	.	.
Cc1ccc(OCCN2CCN(c3ncnc4sc(C)c(C)c34)CC2)cc1	3	14	-3	8	21	.	.	.	.
CCCNC(=O)c1cc(C2CCCCN2C(=O)c2ccc(C(C)C)cc2)on1 (stereo unspecified)	5	-36	-4	7	-13	.	.	.	.
CCCOc1ccc(C(=O)NC(=S)NNC(=O)c2c(-c3ccccc3)noc2C)cc1	176*	108*	-9	32*	10	141*	108*	101*	94*
CC(C)N1CCC(C)(C(=O)Nc2cc(-c3ccccc3)nn2C)C1 (stereo unspecified)	0	9	0	1	-11	.	.	.	.
COc1ccc(S(=O)(=O)Nc2ccc(CC#N)cc2)cc1	8	21	7	2	0	.	.	.	.
O=C(NCc1ccccc1)[C@H]1CCCN1C(=O)[C@H]1CCCN1C(=O)c1ccc(F)c(C(F)(F)F)c1	-1	-15	.	.	.	.	.	.	.
O=C(CSc1nc2[nH]ncc2c(=O)n1-c1ccccc1)c1ccc2c(c1)OCCO2	75*	58*	-8	14	4	67*	21*	50*	27*
COc1ccc(CCNCC(O)c2ccccc2)cc1 (stereo unspecified)	10	-21	-6	1	-9	.	.	.	.
Cc1ccc(C(=O)NNC(=S)NC(=O)c2ccco2)cc1	111*	34	-7	25	0	101*	82*	47	47*
O=S1(=O)N[C@H](Cc2ccccc2)COc2cccc(NCCO)c21	0	11	.	.	.	.	.	.	.
OC(c1ccccc1)(C1CCCCC1)C(CN1CCOCC1)c1ccccc1 (stereo unspecified)	52*	3	5	2	-14	59*	33*	29	8
Cc1ccc2nc(-c3ccccc3)cc(C(=O)N3CCc4ccccc4C3)c2c1	72*	17	-7	7	6	68*	2	25	20
N=c1c2c(-c3ccccc3)c(-c3ccccc3)n(Cc3ccco3)c2ncn1Cc1ccco1	86*	46	-16	30	18	91*	54*	75*	37*
CC(=O)N1N=C(c2ccc(C)c([N+](=O)[O-])c2)OC1(C)C	-1	-23	-8	1	4	.	.	.	.
CC(C)Nc1ncnc2c1ncn2[C@H]1CN(Cc2cccs2)C[C@@H](CO)O1	1	5	7	1	-19	.	.	.	.
COC(=O)[C@]12C[C@H](CC(=O)NCc3cccc4ccccc34)C(=O)N(Cc3ccccc3)C1=C[C@H](C1CCCC1)O[C@@H]2C	0	-15	.	.	.	.	.	.	.
CCOC(=O)C1=CCN(S(=O)(=O)c2ccc(Cl)cc2)C1c1cccc(Cl)c1 (stereo unspecified)	-1	21	.	.	.	.	.	.	.
CN(Cc1ccccc1)C(=O)c1ccc(Nc2nc(C(N)Cc3ccc(C(F)(F)F)cc3)cs2)nc1 (stereo unspecified)	64*	75*	6	22	19	59*	30*	63*	70*
SMILES	TAAR1 agonist	TAAR1 antagonist	M4 PAM	M4 ag	CHRM4 antagonist	TAAR1 ag confirm	Ga16 ag counter	TAAR1 desens	Ga16 nonsel ant
CN(CCc1ccccc1)C(=O)c1[nH]c(C(F)(F)F)nc1-c1ccccc1	70*	6	4	3	-12	77*	6	32	4
OC[C@@H]1CN(Cc2ccccc2)C[C@H](n2cnc3c(NC4CC4)ncnc32)O1	0	-9	4	1	-5	.	.	.	.
O=S1(=O)N[C@H](Cc2ccccc2)COc2cccc(N3CCCCC3)c21	1	14	.	.	.	.	.	.	.
CCOC(=O)c1c(C)[nH]c(C(=O)COC(=O)c2cnccn2)c1C	74*	13	0	1	-6	0	2	7	13
CC(Sc1ccccc1)C(=O)NCCc1ccccc1 (stereo unspecified)	42*	-10	-5	-1	10	74*	1	26	2
O=[N+]([O-])c1ccc(N/N=C/c2cccc(O)c2)cc1	59*	46	-10	8	2	43*	7	25	16
COc1cccc(CC(=O)NCC2CCN(C(=O)C(=O)c3cccs3)CC2)c1	0	1	.	.	.	.	.	.	.
CC(CCc1ccccc1)NC(=O)C(=O)NCCc1ccccc1 (stereo unspecified)	49*	8	3	1	-2	88*	21*	36	17
O=C(c1cccnc1)N1CCc2ccccc2C1	59*	-6	0	0	6	40*	2	3	8
Cc1cc(=O)[nH]c(Nc2cccc(F)c2)n1	51*	10	3	2	-4	81*	2	41	5
OC(CNCCc1ccccc1)c1ccccc1 (stereo unspecified)	53*	1	2	0	1	31	1	12	10
CCN(Cc1ccccc1)S(=O)(=O)c1ccc(C(=O)Nc2nnc(-c3ccccc3OC)o2)cc1	43*	23	4	-1	0	19	28*	39	33*

Bioassay records: PubChem, The Scripps Research Institute Molecular Screening Center
